How the values were obtained:
L1210 [1] = experiment: Growth inhibitory activity against L1210 cells (48h); type: functional, cell-based; conditions: Mus musculus, L1210, 48 h
Outline: (§1)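 Murine L1210 leukemia cells were kept in log growth in RPMI-1640 with 10% fetal calf serum or NuSerum, HEPES-MOPS buffer and 1 mM aminoguanidine. IC50 is the concentration giving 50% of untreated control growth, as the mean of at least two experiments.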

[2] = molecular target: Spermidine/spermine N(1)-acetyltransferase (SAT) (Mus musculus) (UniProt Q6P8J2+P48026); experiment: Effect on Spermidine/Spermine-Acetyltransferase (SSAT ) at 10 uM at 48 hour in L1210 cells; type: functional, cell-based
Spermidine/spermine N(1)-acetyltransferase (SAT) (Mus musculus), sequence (P48026 whole entry, looked up): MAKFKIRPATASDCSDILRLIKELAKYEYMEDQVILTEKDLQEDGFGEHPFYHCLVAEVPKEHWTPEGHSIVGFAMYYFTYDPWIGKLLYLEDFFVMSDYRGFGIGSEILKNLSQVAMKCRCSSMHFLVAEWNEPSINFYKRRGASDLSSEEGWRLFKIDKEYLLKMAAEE
Spermidine/spermine N(1)-acetyltransferase (SAT) (Mus musculus), sequence (Q6P8J2 whole entry, looked up): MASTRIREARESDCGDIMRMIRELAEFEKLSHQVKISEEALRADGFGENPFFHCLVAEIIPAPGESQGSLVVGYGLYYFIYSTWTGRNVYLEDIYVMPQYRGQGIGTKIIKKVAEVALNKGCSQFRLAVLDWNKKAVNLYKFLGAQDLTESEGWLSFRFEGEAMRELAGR
Outline: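 L1210 cells were exposed to 10 μM triamine for 48 h. SSAT activity was taken as [14C]N1-acetylspermidine formed from spermidine and [14C]acetyl-CoA, given as percent of untreated control. DENSPM-treated cells served as positive control. Values are the mean of at least three experiments.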

[3] = Effect on ornithine decarboxylase (ODC) tested at 1 uM at 4 hour in L1210 cells; type: functional, Mus musculus
Outline: (§2)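 L1210 cells were exposed to 1 μM analogue, for 4 h (ODC) or 6 h (AdoMetDC). Activity was measured as 14CO2 released from [14C]carboxyl-labelled L-ornithine (ODC) or S-adenosyl-L-methionine (AdoMetDC) and given as percent of untreated control. Each run included DEHSPM-treated positive controls. Values are the mean of at least three experiments.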

L1210 [4] = experiment: Percentage of spermidine after 48 hr of exposure to the compound (0.9 uM ) in L1210 cells; type: functional, Mus musculus
Outline: (§3)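 Murine L1210 leukemia cells in log-phase growth (RPMI-1640, 10% fetal calf serum or NuSerum, HEPES-MOPS, 1 mM aminoguanidine) exposed to analogue for 48 h. Cells washed twice with cold RPMI-1640 and extracted with 0.6 N HClO4. PUT, SPD and SPM measured by HPLC of DANSYL derivatives and given as percent of untreated controls. Triplicate flasks per experiment.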

L1210 [5] = experiment: Percentage of putrescine after 48 hr exposure to the compound (0.9 uM ) in L1210 cells; type: functional, Mus musculus; outline: as §3
[6] = molecular target: T1, S-adenosylmethionine decarboxylase proenzyme 1 (Mus musculus) (UniProt P0DMN7); experiment: Effect on S-Adenosyl-methionine decarboxylase (AdoMetDC) tested at 1 uM at 6 hour in L1210 cells; type: functional, cell-based; outline: as §2
T1 sequence (whole entry): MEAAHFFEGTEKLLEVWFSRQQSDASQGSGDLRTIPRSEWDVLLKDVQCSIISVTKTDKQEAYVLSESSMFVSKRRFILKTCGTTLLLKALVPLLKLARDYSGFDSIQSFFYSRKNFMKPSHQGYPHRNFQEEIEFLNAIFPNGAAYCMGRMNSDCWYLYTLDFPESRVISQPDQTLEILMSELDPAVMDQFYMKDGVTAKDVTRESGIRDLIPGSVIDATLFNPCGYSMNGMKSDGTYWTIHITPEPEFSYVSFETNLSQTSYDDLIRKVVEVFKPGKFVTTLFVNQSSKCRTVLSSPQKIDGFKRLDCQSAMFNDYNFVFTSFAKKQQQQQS

L1210 [7] = experiment: Percentage of putrescine after 48 hr exposure to the compound (4.5 uM ) in L1210 cells; type: functional, Mus musculus; outline: as §3
L1210 [8] = experiment: Percentage of spermine after 48 hr exposure to the compound (4.5 uM ) in L1210 cells; type: functional, Mus musculus; outline: as §3
[9] = Binding affinity values for polyamine transporter was determined
L1210 [10] = experiment: Percentage of spermidine after 48 hr of exposure to the compound (4.5 uM ) in L1210 cells; type: functional, Mus musculus; outline: as §3
L1210 [11] = experiment: Growth inhibitory activity against L1210 cells (96h); type: functional, cell-based; conditions: Mus musculus, L1210, 96 h; outline: as §1
L1210 [12] = experiment: Percentage of spermidine after 48 hr of exposure to the compound (10 uM ) in L1210 cells; type: functional, Mus musculus
Outline: (§4)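 Log-phase L1210 cells were treated for 48 h with analogue at two concentrations. Cells were washed twice in cold RPMI-1640 and extracted with 0.6 N HClO4. Putrescine, spermidine and spermine were quantified by HPLC of dansyl derivatives and given as percent of untreated controls. Runs were in triplicate with untreated controls.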

L1210 [13] = experiment: Percentage of putrescine after 48 hr exposure to the compound (10 uM ) in L1210 cells; type: functional, Mus musculus; outline: as §4
L1210 [14] = experiment: Percentage of putrescine after 48 hr exposure to the compound (2 uM ) in L1210 cells; type: functional, Mus musculus; outline: as §4
L1210 [15] = experiment: Intracellular levels in L1210 cells following 500 uM exposure.; type: functional, Mus musculus
Outline: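 L1210 cells were grown 48 h in medium containing 500 μM analogue. Cellular contents were analysed by HPLC of dansyl derivatives and given as pmol/10^6 cells, as parent drug and metabolites with the % of total drug in the cell.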

L1210 [16] = experiment: Percentage of spermidine after 48 hr of exposure to the compound (2 uM ) in L1210 cells; type: functional, Mus musculus; outline: as §4
L1210 [17] = experiment: Percentage of spermidine after 48 hr of exposure to the compound (75 uM ) in L1210 cells; type: functional, Mus musculus; outline: as §4
L1210 [18] = experiment: Percentage of putrescine after 48 hr exposure to the compound (15 uM )in L1210 cells; type: functional, Mus musculus; outline: as §4
L1210 [19] = experiment: Percentage of spermidine after 48 hr of exposure to the compound (15 uM ) in L1210 cells; type: functional, Mus musculus; outline: as §4
L1210 [20] = experiment: Percentage of putrescine after 48 hr exposure to the compound (75 uM ) in L1210 cells; type: functional, Mus musculus; outline: as §4
L1210 [21] = experiment: Percentage of spermine after 48 hr exposure to the compound (75(0.75)uM ) in L1210 cells; type: functional, Mus musculus
Outline: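 Log-phase murine L1210 leukemia cells (RPMI-1640, 10% fetal calf serum or NuSerum, HEPES-MOPS buffer, 1 mM aminoguanidine) exposed 48 h to analogue at two concentrations. Cells washed twice in cold RPMI-1640 and extracted with 0.6 N HClO4. Spermine in extracts quantified by HPLC of DANSYL derivatives and expressed as percent of untreated controls. Triplicate flasks per condition.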

L1210 [22] = experiment: Percentage of putrescine after 48 hr exposure to the compound (15(0.15)uM ) in L1210 cells; type: functional, Mus musculus; outline: as §4
L1210 [23] = experiment: Percentage of spermidine after 48 hr of exposure to the compound (75(0.75)uM ) in L1210 cells; type: functional, Mus musculus; outline: as §4
L1210 [24] = experiment: Percentage of spermine after 48 hr exposure to the compound (15(0.15)uM ) in L1210 cells; type: functional, Mus musculus; outline: as §4
L1210 [25] = experiment: Percentage of putrescine after 48 hr exposure to the compound (75(0.75)uM ) in L1210 cells; type: functional, Mus musculus; outline: as §4
L1210 [26] = experiment: Percentage of spermidine after 48 hr of exposure to the compound (15(0.15)uM ) in L1210 cells; type: functional, Mus musculus; outline: as §4

IC50 (L1210 [1])	SSAT [2]	AdoMetDC [6]	Ki [9]	IC50 (L1210 [11])	Structure (SMILES)	ODC [3]	Picoequivalents of amine/10e6 cells (L1210 [15])	further results
2 µM	130%	71%	21 µM	0.12 µM	CNCCCCCNCCCCNC	56%	20810	Polyamine (L1210 [12]): 18%; Polyamine (L1210 [13]): 0%; Polyamine (L1210 [14]): 0%; Polyamine (L1210 [16]): 33%
15 µM	90%	97%	130 µM	0.4 µM	CNCCCCCNCCCCCNC	105%	15500	Polyamine (L1210 [17]): 20%; Polyamine (L1210 [18]): 0%; Polyamine (L1210 [19]): 33%; Polyamine (L1210 [20]): 0%
11 µM	90%	109%	170 µM	0.7 µM	CCNCCCCCNCCCCCNCC	100%	9010	Polyamine (L1210 [21]): 73%; Polyamine (L1210 [22]): 0%; Polyamine (L1210 [23]): 23%; Polyamine (L1210 [24]): 97%; Polyamine (L1210 [25]): 0%; Polyamine (L1210 [26]): 55%

Structure (SMILES)	IC50 (L1210 [1])	SSAT [2]	AdoMetDC [6]	Ki [9]	IC50 (L1210 [11])	ODC [3]	Picoequivalents of amine/10e6 cells (L1210 [15])	further results
NCCCNCCCN [NORSPERMIDINE]	0.9 µM	150%	62%	7.2 µM	0.5 µM	11%	–	Polyamine (L1210 [4]): 44%; Polyamine (L1210 [5]): 38%; Polyamine (L1210 [7]): 0%; Polyamine (L1210 [8]): 83%; Polyamine (L1210 [10]): 12%
